Calls of active or inactive are those of the source. The calls are words filed in the database; no cut-off is given here.
Assays:
[1] = tested on: OVCAR-5; assay: Synergistic antitumor activity against human OVCAR-5 cells xenografted in po dosed SCID mouse assessed as maximum tumor growth inhibition in presence of docetaxel relative to control; format: functional
How it was run: (§1)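 Xenografts dosed with oral inhibitor plus intravenous docetaxel. TGImax = 100(1 − Tv/Cv), from mean treated and control tumor volumes; TGD = 100(T/C − 1), from median times to reach 1 cm3. Group size 5 mice (NCI-H747, A549-FP3, EBC-1, OVCAR-5), 8 (NCI-H358), 10 (NCI-H1650).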

[2] = tested on: MOLT-4; assay: Induction of apoptosis in human MOLT-4 cells assessed as increase in annexin V positive cells upto 500 nM incubated for 24 hrs by Annexin V staining based analysis; format: functional, cell-based
How it was run: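 Molt-4 cells were preincubated for 1 h with or without Z-VAD-fmk (75 μM), then treated for 24 h with increasing concentrations. Phosphatidylserine exposure was measured by annexin V staining. Values are the mean of triplicate experiments ± SD.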

[3] = tested on: MOLT-4; assay: Antitumor activity against human MOLT-4 cells xenografted in SCID-bg mouse assessed as tumor regression at 25 mg/kg, po administered twice a day for 14 days; format: functional, organism-based; conditions: time 14.0 day
How it was run: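 Mice bearing Molt-4 T-ALL xenografts, dosed alongside a vehicle control group. Each point on the growth curve is the mean volume of 10 tumours, with SD.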

[4] = tested on: NCI-H747; assay: Antitumor activity against human NCI-H747 cells xenografted in po dosed SCID-bg mouse assessed as maximum tumor growth inhibition relative to control; format: functional
[5] = Toxicity in po dosed SCID mouse assessed as tolerance; format: organism-based; conditions: in vivo
[6] = tested on: A549; assay: Antitumor activity against 3 times passaged human A549 cells xenografted in po dosed SCID mouse assessed as tumor growth delay relative to control; format: functional
[7] = tested on: A549; assay: Synergistic antitumor activity against 3 times passaged human A549 cells xenografted in po dosed SCID mouse assessed as maximum tumor growth inhibition in presence of docetaxel relative to control; format: functional; how it was run: as §1
[8] = tested on: MDA-MB-231; assay: Synergistic antitumor activity against LC3 positive human MDA-MB-231 cells xenografted in SCID mouse assessed as tumor growth delay at 25 mg/kg, po coadministered with docetaxel once daily for 14 days relative to control; format: functional; conditions: time 14 day
How it was run: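 MDA-MB-231 LC3 metastatic breast cancer xenograft, 10 mice per group, with a vehicle control. Dosing: oral agent 25 mg/kg daily for 14 days; docetaxel 7.5 mg/kg iv once; combination gives both regimens. Mean tumor volumes tracked. TGImax = 100(1 − Tv/Cv) from mean treated vs control volumes. TGD = 100(T/C − 1) from median times to reach 1 cm3.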

[9] = tested on: EBC-1; assay: Synergistic antitumor activity against human EBC-1 cells xenografted in po dosed SCID-bg mouse assessed as tumor growth delay in presence of docetaxel relative to control; format: functional; how it was run: as §1
[10] = Toxicity in po dosed SCID mouse assessed as body weight loss relative to control; format: organism-based; conditions: in vivo
[11] = tested on: NCI-H358; assay: Antitumor activity against human NCI-H358 cells xenografted in po dosed SCID mouse assessed as tumor growth delay relative to control; format: functional
How it was run: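 Tumor volume-based endpoints. TGD = 100(T/C − 1), where T and C are the median times for the treated and control groups to reach 1 cm3. Groups were five mice for NCI-H747 and OVCAR-5 and eight for NCI-H358. Docetaxel was given intravenously and the test agent orally.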

[12] = tested on: MCF7; assay: Synergistic antiproliferative activity against human MCF7 cells expressing luciferase assessed as reduction in cell viability by measuring bliss sum score incubated for 72 hrs in presence of docetaxel by CellTiter-Glo cell vaibility assay; format: functional
[13] = Antagonistic antiproliferative activity against […] (unknown origin) cells assessed as reduction in cell viability by measuring bliss sum score incubated for 72 hrs in presence of docetaxel by CellTiter-Glo cell vaibility assay; format: functional
[14] = tested on: SW1573; assay: Synergistic antiproliferative activity against human SW1573 cells assessed as reduction in cell viability by measuring bliss sum score incubated for 72 hrs in presence of docetaxel by CellTiter-Glo cell vaibility assay; format: functional
[15] = tested on: NCI-H1299; assay: Synergistic antiproliferative activity against human NCI-H1299 cells assessed as reduction in cell viability by measuring bliss sum score incubated for 72 hrs in presence of docetaxel by CellTiter-Glo cell vaibility assay; format: functional
[16] = tested on: HCC2218; assay: Antagonistic antiproliferative activity against human HCC2218 cells assessed as reduction in cell viability by measuring bliss sum score incubated for 72 hrs in presence of docetaxel by CellTiter-Glo cell vaibility assay; format: functional
[17] = tested on: BT-549; assay: Synergistic antiproliferative activity against human BT-549 cells assessed as reduction in cell viability by measuring bliss sum score incubated for 72 hrs in presence of docetaxel by CellTiter-Glo cell vaibility assay; format: functional
[18] = tested on: T47D; assay: Synergistic antiproliferative activity against human T47D cells assessed as reduction in cell viability by measuring bliss sum score incubated for 72 hrs in presence of docetaxel by CellTiter-Glo cell vaibility assay; format: functional
[19] = tested on: OVCAR-5; assay: Synergistic antiproliferative activity against human OVCAR-5 cells assessed as reduction in cell viability by measuring bliss sum score incubated for 72 hrs in presence of docetaxel by CellTiter-Glo cell vaibility assay; format: functional
[20] = tested on: NCI-H1650; assay: Synergistic antiproliferative activity against human NCI-H1650 cells assessed as reduction in cell viability by measuring bliss sum score incubated for 72 hrs in presence of docetaxel by CellTiter-Glo cell vaibility assay; format: functional
[21] = tested on: LXFL 529; assay: Synergistic antiproliferative activity against human LXFL 529 cells assessed as reduction in cell viability by measuring bliss sum score incubated for 72 hrs in presence of docetaxel by CellTiter-Glo cell vaibility assay; format: functional
[22] = tested on: OVCAR-3; assay: Synergistic antiproliferative activity against human OVCAR-3 cells assessed as reduction in cell viability by measuring bliss sum score incubated for 72 hrs in presence of docetaxel by CellTiter-Glo cell vaibility assay; format: functional
[23] = tested on: OVCAR-8; assay: Synergistic antiproliferative activity against human OVCAR-8 cells assessed as reduction in cell viability by measuring bliss sum score incubated for 72 hrs in presence of docetaxel by CellTiter-Glo cell vaibility assay; format: functional
[24] = tested on: HCC1937; assay: Synergistic antiproliferative activity against human HCC1937 cells assessed as reduction in cell viability by measuring bliss sum score incubated for 72 hrs in presence of docetaxel by CellTiter-Glo cell vaibility assay; format: functional
[25] = tested on: HCC1143; assay: Induction of apoptosis in human HCC1143 cells assessed as accumulation of cells with sub-G0-G1 DNA content at 1 uM incubated for 48 hrs in presence of docetaxel by flow cytometric analysis; format: functional, cell-based
[26] = tested on: HCC1937; assay: Induction of apoptosis in human HCC1937 cells assessed as accumulation of cells with sub-G0-G1 DNA content at 1 uM incubated for 48 hrs in presence of docetaxel by flow cytometric analysis; format: functional, cell-based
[27] = tested on: ZR-75-1; assay: Induction of apoptosis in human ZR-75-1 cells assessed as poly(ADP-ribose) polymerase cleavage incubated for 48 hrs in presence of docetaxel by immunoblot analysis; format: functional, cell-based
[28] = tested on: HCC1428; assay: Induction of apoptosis in human HCC1428 cells assessed as accumulation of cells with sub-G0-G1 DNA content at 1 uM incubated for 48 hrs in presence of docetaxel by flow cytometric analysis; format: functional, cell-based
[29] = tested on: MDA-MB-468; assay: Induction of apoptosis in human MDA-MB-468 cells assessed as poly(ADP-ribose) polymerase cleavage incubated for 48 hrs in presence of docetaxel by immunoblot analysis; format: functional, cell-based

**Q.** For Cc1c(-c2ccc(N3CCc4cccc(C(=O)Nc5nc6ccccc6s5)c4C3)nc2C(=O)O)cnn1CC12CC3CC(CC(C3)C1)C2, which TGI [1] is on record?
**A.** 57%

**Q.** And the Activity [2]?
**A.** Active

**Q.** What about the Activity [3] of the same molecule?
**A.** Active

**Q.** What about the TGI [4] of the same molecule?
**A.** 50%

**Q.** What about the Activity [5] of the same molecule?
**A.** Non-Toxic

**Q.** And the Activity [6]?
**A.** 108%

**Q.** And the TGI [7]?
**A.** 74%

**Q.** And the Activity [8]?
**A.** 141%

**Q.** What about the Activity [9] of the same molecule?
**A.** 94%

**Q.** What about the Activity [10] of the same molecule?
**A.** < 9%

**Q.** What about the Activity [11] of the same molecule?
**A.** 80%

**Q.** Which results are given for CN(C)CC#Cc1ccc(OCCCc2sc(N3CCc4cccc(C(=O)Nc5nc6ccccc6s5)c4C3)nc2C(=O)O)c(F)c1 [A-1155463]?
**A.** Activity_index [12]: 63; Activity_index [13]: -269; Activity_index [14]: 461; Activity_index [15]: 302; Activity_index [16]: -250; Activity_index [17]: 117; Activity_index [18]: 250; Activity_index [19]: 706; Activity_index [20]: 312; Activity_index [21]: 734; Activity_index [22]: 683; Activity_index [23]: 159; Activity_index [24]: 332

**Q.** What does the source list for CC1(C)CCC(c2ccc(Cl)cc2)=C(CN2CCN(c3ccc(C(=O)NS(=O)(=O)c4ccc(N[C@H](CCN5CCOCC5)CSc5ccccc5)c(S(=O)(=O)C(F)(F)F)c4)cc3)CC2)C1 [NAVITOCLAX]?
**A.** Activity [25]: Active; Activity [26]: Active; Activity [27]: Active; Activity [28]: Active; Activity [29]: Active
